Experimental data as given in ChEMBL document CHEMBL2086232, “Exploration of the SAR of anti-invasive chalcones: synthesis and biological evaluation of conformationally restricted analogues” (Bioorg Med Chem, 2012).
The source made the active and inactive calls. The rule behind the calls is not given here.

What was measured:
[1] = test system: MCF7/6; experiment: Antiinvasive activity against human MCF7/6 cells assessed as inhibition of cell invasion across chick precultured heart fragments at 1 umol/L after 8 days by chick heart invasion assay; assay type: functional, cell-based
Outline: (§1)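 Heart fragments from 9-day-old chick embryos were precultured, then confronted with aggregates of invasive human MCF-7/6 mammary carcinoma cells with test compound present. Replicate cultures were graded at each concentration.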

[2] = test system: MCF7/6; experiment: Antiinvasive activity against human MCF7/6 cells assessed as inhibition of cell invasion across chick precultured heart fragments at 100 umol/L after 8 days by chick heart invasion assay; assay type: functional, cell-based; outline: as §1
[3] = Cytotoxicity against human MCF7/6 cells at 10 umol/L after 8 days by histological analysis; assay type: cell-based; conditions: mcf7/6, 192 h, 10 µM
Outline: (§2)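 Chick heart confronting cultures (9-day-old embryo precultured heart fragments plus MCF-7/6 aggregates, compound present) were examined on 7-µm histological sections. Replicate cultures were graded per concentration.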

[4] = test system: MCF7/6; experiment: Antiinvasive activity against human MCF7/6 cells assessed as inhibition of cell invasion across chick precultured heart fragments at 10 umol/L after 8 days by chick heart invasion assay; assay type: functional, cell-based; outline: as §1
[5] = Cytotoxicity against human MCF7/6 cells at 100 umol/L after 8 days by histological analysis; assay type: cell-based; conditions: mcf7/6, 192 h, 100 µM; outline: as §2
[6] = test system: MCF7/6; experiment: Antiinvasive activity against human MCF7/6 cells assessed as inhibition of cell invasion across chick precultured heart fragments at 0.1 umol/L after 8 days by chick heart invasion assay; assay type: functional, cell-based; outline: as §1
[7] = Toxicity against chick precultured heart fragments at 10 umol/L after 8 days by histological analysis; assay type: tissue-based, Gallus gallus; conditions: chicken, 192 h, 10 µM

Structure (SMILES): COc1ccc(C2=NOC(c3ccc(Cl)cc3)C2)cc1 (stereo not given)
- Activity [1]: inactive
- Activity [2]: inactive

Structure (SMILES): COc1cc(-c2oncc2-c2ccc(F)cc2)cc(OC)c1OC
- Activity [3]: Toxic
- Activity [4]: Active
- Activity [5]: Toxic
- Activity [1]: Active
- Activity [6]: inactive
- Activity [7]: Toxic

Structure (SMILES): COc1cc(C(=O)Cc2ccc(F)cc2)cc(OC)c1OC
- Activity [4]: inactive
- Activity [5]: Toxic
- Activity [1]: inactive
- Activity [6]: inactive
- Activity [2]: Active

Structure (SMILES): COc1cc(-c2cc(-c3ccc(F)cc3)on2)cc(OC)c1OC
- Activity [4]: Active
- Activity [5]: Toxic
- Activity [1]: inactive
- Activity [6]: inactive
- Activity [2]: Active

Structure (SMILES): COc1ccc(-c2cc(-c3ccc(Cl)cc3)on2)cc1
- Activity [4]: inactive
- Activity [1]: inactive
